# pIC50: −log10 of the molar value. Activity calls are given as the source filed them. The calls are words filed in the database; no cut-off is given here.
# Key:
# T84 [1] = test: Antiproliferative activity against human T84 cells after 3 days by sulforhodamine B assay; type: functional, cell-based; conditions: T84, 72 h
# Summary of the method: (§1)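 Cells grown in DMEM with 10% heat-inactivated FBS, penicillin-streptomycin and 2 mM L-glutamine at 37°C, 5% CO2. Seeded at 5 x 10^3 cells/cm², exposed 24 h later to increasing compound concentrations for 3 days. Fixed with cold 10% TCA, stained with 0.4% SRB, dye solubilized in 10 mM Tris pH 10.5, OD read at 492 nm. IC50 taken by linear interpolation of semilog dose-response curve; seven biological replicates, mean ± SEM.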
# MCF7 [2] = test: Antiproliferative activity against human MCF7 cells after 3 days by sulforhodamine B assay; type: functional, cell-based; conditions: MCF7, 72 h; summary of the method: as §1
# A549 [3] = test: Antiproliferative activity against human A549 cells after 3 days by sulforhodamine B assay; type: functional, cell-based; conditions: A549, 72 h; summary of the method: as §1
# MCF7 [4] = test: Potency index, ratio of 5-fluorouracil IC50 to test compound IC50 for human MCF7 cells; type: functional
# A549 [5] = test: Induction of apoptosis in human A549 cells assessed as increase in Bax to Bcl2 ratio at 0.5 to 1 times IC50 after 24 hrs Western blot analysis; type: functional, cell-based
# Summary of the method: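 A-549 seeded at 4 x 10^4 cells/cm², treated 24 h later at 0x, 0.5x or 1x IC50 for 24 h. Lysed in SDS sample buffer, proteins separated on 12% acrylamide gels and transferred to nitrocellulose. Blocked 1 h in 3% milk/1% BSA/0.5% Tween-20 in PBS. Probed overnight with mouse monoclonal anti-Bax or anti-Bcl-2, then HRP anti-mouse IgG.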
# PBMC [6] = test: Cytotoxicity against human PBMC assessed as reduction in cell viability at 10 uM by MTT assay relative to control; type: cell-based
# Summary of the method: (§2)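 PBMC isolated from healthy donor blood by Histopaque-1077 density gradient centrifugation. Cultured in RPMI-1640 with 20% FBS, penicillin-streptomycin and 2 mM glutamine at 37°C, 5% CO2. Exposed to increasing compound concentrations; viability of non-adherent cultures measured by MTT at 570 and 595 nm and expressed against untreated control cultures.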
# A549 [7] = test: Induction of apoptosis in human A549 cells assessed as viable cells at IC50 after 24 hrs by Annexin-V-FITC/propidium iodide staining based flow cytometry (reference value: 83.6%); type: functional
# A549 [8] = test: Cell cycle arrest in human A549 cells assessed as accumulation at sub-G1 phase at IC50 after 48 hrs by propidium iodide staining based flow cytometry (reference value: 2.6%); type: functional
# T84 [9] = test: Potency index, ratio of 5-fluorouracil IC50 to test compound IC50 for human T84 cells; type: functional
# A549 [10] = test: Cell cycle arrest in human A549 cells assessed as reduction in accumulation at S phase at IC50 after 48 hrs by propidium iodide staining based flow cytometry; type: functional
# A549 [11] = test: Cell cycle arrest in human A549 cells assessed as accumulation at G2/M phase at IC50 after 24 hrs by propidium iodide staining based flow cytometry (reference value: 8.8%); type: functional
# A549 [12] = test: Cell cycle arrest in human A549 cells assessed as reduction in accumulation at G2/M phase at IC50 after 48 hrs by propidium iodide staining based flow cytometry; type: functional
# A549 [13] = test: Cell cycle arrest in human A549 cells assessed as reduction in accumulation at G1 phase at IC50 after 48 hrs by propidium iodide staining based flow cytometry; type: functional
# A549 [14] = test: Induction of apoptosis in human A549 cells assessed as total apoptotic cells at IC50 after 24 hrs by Annexin-V-FITC/propidium iodide staining based flow cytometry (reference value: 13.2%); type: functional
# A549 [15] = test: Cell cycle arrest in human A549 cells assessed as accumulation at G0/G1 phase at IC50 after 24 hrs by propidium iodide staining based flow cytometry (reference value: 60.6%); type: functional
# [16] = Cytotoxicity against human PBMC assessed as cell viability at 5 uM by MTT assay relative to control; type: cell-based; conditions: PBMC (peripheral blood mononuclear cells), read-out: Activity; summary of the method: as §2
# A549 [17] = test: Potency index, ratio of 5-fluorouracil IC50 to test compound IC50 for human A549 cells; type: functional
# [18] = Cytotoxicity against human PBMC assessed as cell viability at 2.5 uM by MTT assay relative to control; type: cell-based; conditions: PBMC (peripheral blood mononuclear cells), read-out: Activity; summary of the method: as §2
# [19] = Cytotoxicity against human PBMC assessed as cell viability at 1 uM by MTT assay relative to control; type: cell-based; conditions: PBMC (peripheral blood mononuclear cells), read-out: Activity; summary of the method: as §2
# PBMC [20] = test: Cytotoxicity against human PBMC assessed as reduction in cell viability at 0.5 uM by MTT assay relative to control; type: cell-based
# Summary of the method: (§3)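 PBMC isolated from healthy donor blood by density gradient centrifugation (Histopaque-1077), cultured in RPMI-1640 with 20% FBS, penicillin-streptomycin and 2 mM glutamine at 37°C, 5% CO2. Cells exposed to increasing compound concentrations for 3 days. Viability read by MTT at 570 and 595 nm and expressed versus untreated control cultures.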
# PBMC [21] = test: Cytotoxicity against human PBMC assessed as reduction in cell viability at 0.5 to 10 uM by MTT assay; type: cell-based; summary of the method: as §3
SMILES,pIC50 (T84 [1]),pIC50 (MCF7 [2]),pIC50 (A549 [3]),further results
COC(=O)[C@@]1(C)CCC[C@]2(C)c3cc(O)cc(C(C)C)c3CC[C@@H]12,4.52,4.54,4.73,
CC(=O)c1cc2c(cc1O)[C@@]1(C)CCC[C@](C)(CO)[C@@H]1CC2,5.11,5.03,5.32,
COC(=O)c1cc(O)cc2c1CC[C@H]1[C@@](C)(C(=O)OC)CCC[C@]21C,< 4.40,< 4.40,< 4.40,
COC(=O)[C@@]1(C)CCC[C@]2(C)c3c(O)c(O)cc(C(C)C)c3CC[C@@H]12,6.00,5.55,6.22,Ratio IC50 (MCF7 [4]): 4; Activity (A549 [5]): Active; Activity (PBMC [6]): 21.5%; Activity (A549 [7]): 54.2%; Activity (A549 [8]): 70.1%; Ratio IC50 (T84 [9]): 4; Activity (A549 [10]): Active; Activity (A549 [11]): 14.5%; Activity (A549 [12]): Active; Activity (A549 [13]): Active; Activity (A549 [14]): 44%; Activity (A549 [15]): 53.7%; viability at 5 µM [16]: 87.7%; Ratio IC50 (A549 [17]): 4; viability at 2.5 µM [18]: 81.3%; viability at 1 µM [19]: 86.4%
COC(=O)c1cc2c(cc1OC)[C@@]1(C)CCC[C@](C)(C(=O)OC)[C@@H]1CC2,< 4.40,< 4.40,< 4.40,
C=C(C)c1cc(O)cc2c1CC[C@H]1[C@@](C)(C(=O)OC)CCC[C@]21C,4.51,4.58,4.63,
O=c1[nH]cc(F)c(=O)[nH]1 [FLUOROURACIL],5.47,5.11,5.15,
COC(=O)c1cc2c(cc1O)[C@@]1(C)CCC[C@](C)(C(=O)OC)[C@@H]1CC2,4.68,4.66,4.76,
COC(=O)[C@@]1(C)CCC[C@]2(C)C3=C(CC[C@@H]12)C(C(C)C)=CC(=O)C3=O,4.94,5.96,5.17,Activity (PBMC [20]): 25%; Activity (PBMC [6]): 43.8%; viability at 5 µM [16]: 58.3%; Activity (PBMC [21]): Toxic; viability at 2.5 µM [18]: 64.7%; viability at 1 µM [19]: 69.2%

# Reference: ChEMBL document CHEMBL4265955, “Synthesis and antiproliferative activity of podocarpane and totarane derivatives” (Eur J Med Chem, 2018)
